In ChEMBL document CHEMBL5236592, “Induction of Ferroptosis in Glioblastoma and Ovarian Cancers by a New Pyrrole Tubulin Assembly Inhibitor” (J Med Chem, 2022):
Activity calls are given as the source filed them.

How the values were obtained:
Format in all cases: functional, organism-based
Conditions in all cases: time 40.0 day
U-87MG ATCC [1] = assay: Induction of ferroptosis-mediated antitumor activity against human U-87 MG cells xenografted in BALB/C nu/nu mouse assessed as increase in […] level in tumor at 25 mg/kg, ip administered every 2 days for 40 days by biochemical analysis
Summary of the method: (§1)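 U-87 MG or SKOV-3 sc xenografts (1 × 10^8 cells/mL) in female BALB/c nu/nu mice, 4 per group. Given 25 mg/kg ip in 100 μL every 2 days, or saline. Tumors harvested on day 40 and assayed for LPO, MDA, lactic acid, total glutathione (GSH + GSSG), ATP and Fe2+.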

SK-OV-3 [2] = assay: Induction of ferroptosis-mediated antitumor activity against human SK-OV-3 cells xenografted in BALB/C nu/nu mouse assessed as increase in […] level in tumor at 25 mg/kg, ip administered every 2 days for 40 days by biochemical analysis; summary of the method: as §1
U-87MG ATCC [3] = assay: Induction of ferroptosis-mediated antitumor activity against human U-87 MG cells xenografted in BALB/C nu/nu mouse assessed as reduction in ATP level in tumor at 25 mg/kg, ip administered every 2 days for 40 days by biochemical analysis; summary of the method: as §1
U-87MG ATCC [4] = assay: Induction of ferroptosis-mediated antitumor activity against human U-87 MG cells xenografted in BALB/C nu/nu mouse assessed as increase in Fe2+ level in tumor at 25 mg/kg, ip administered every 2 days for 40 days; summary of the method: as §1
Mus musculus [5] = assay: Upregulation of Ptgs2 mRNA expression in tumor of BALB/C nu/nu mouse xenografted with human U-87 MG cells at 25 mg/kg, ip administered every 2 days for 40 days by qPCR analysis
Summary of the method: (§2)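 Female BALB/c nu/nu mice, 10 weeks old, 4 per group. Inoculated s.c. with 1 × 10^8 cells/mL of log-phase U-87 MG or SKOV-3 cells. Dosed i.p. with 100 μL at 25 mg/kg every 2 days; controls got 100 μL saline. Tumors harvested on day 40. RNA extracted from about 20 mg of tissue. qPCR panel of 69 genes, 40 cycles (94 °C 20 s, 60 °C 34 s). Analysed by 2–ΔΔCt; fold ≥1.5 taken as increased.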

Mus musculus [6] = assay: Upregulation of Acsf2 mRNA expression in tumor of BALB/C nu/nu mouse xenografted with human U-87 MG cells at 25 mg/kg, ip administered every 2 days for 40 days by qPCR analysis
Summary of the method: (§3)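 Female BALB/c nu/nu mice bearing sc U-87 MG or SKOV-3 xenografts were dosed ip at 25 mg/kg (100 μL) every 2 days, or given saline, and tumors were taken at day 40. RNA was extracted from about 20 mg of tissue. qPCR ran 40 cycles (95 °C 15 min; 94 °C 20 s; 60 °C 34 s) on a 69-gene panel. Fold change was by 2^–ΔΔCt, with ≥1.5 counted as increased.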

Mus musculus [7] = assay: Upregulation of Akr1c3 mRNA expression in tumor of BALB/C nu/nu mouse xenografted with human U-87 MG cells at 25 mg/kg, ip administered every 2 days for 40 days by qPCR analysis; summary of the method: as §3
Mus musculus [8] = assay: Upregulation of Nrf2 mRNA expression in tumor of BALB/C nu/nu mouse xenografted with human U-87 MG cells at 25 mg/kg, ip administered every 2 days for 40 days by qPCR analysis; summary of the method: as §2
Mus musculus [9] = assay: Upregulation of ALOX5 mRNA expression in tumor of BALB/C nu/nu mouse xenografted with human SK-OV-3 cells at 25 mg/kg, ip administered every 2 days for 40 days by qPCR analysis; summary of the method: as §3
Mus musculus [10] = assay: Upregulation of FTH1 mRNA expression in tumor of BALB/C nu/nu mouse xenografted with human SK-OV-3 cells at 25 mg/kg, ip administered every 2 days for 40 days by qPCR analysis; summary of the method: as §3
Mus musculus [11] = assay: Upregulation of Gpx4 mRNA expression in tumor of BALB/C nu/nu mouse xenografted with human SK-OV-3 cells at 25 mg/kg, ip administered every 2 days for 40 days by qPCR analysis; summary of the method: as §2
Mus musculus [12] = assay: Upregulation of Akr1c1 mRNA expression in tumor of BALB/C nu/nu mouse xenografted with human SK-OV-3 cells at 25 mg/kg, ip administered every 2 days for 40 days by qPCR analysis; summary of the method: as §3
Mus musculus [13] = assay: Upregulation of Chac1 mRNA expression in tumor of BALB/C nu/nu mouse xenografted with human SK-OV-3 cells at 25 mg/kg, ip administered every 2 days for 40 days by qPCR analysis; summary of the method: as §3
SK-OV-3 [14] = assay: Antitumor activity against human SK-OV-3 cells xenografted in BALB/C nu/nu mouse assessed as reduction in Ki67 expression in tumor at 25 mg/kg, ip administered every 2 days for 40 days by immunofluoresence staining based assay
Summary of the method: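 Female BALB/c nu/nu mice, 10 weeks old, 4 per group. Received subcutaneous U-87 MG or SKOV-3 cells (1 × 10^8 cells/mL, harvested in log phase). Dosed ip with 100 μL at 25 mg/kg every 2 days; controls got 100 μL saline on the same schedule. Sacrificed at 40 days; tumors weighed, volume = ab²/2. Tumor sections (6 μm, paraffin) stained by immunofluorescence for Ki67 or CD31 with Alexa Fluor 488 secondary.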

U-87MG ATCC [15] = assay: Induction of ferroptosis-mediated antitumor activity against human U-87 MG cells xenografted in BALB/C nu/nu mouse assessed as reduction in FTH1 protein expression in tumor at 25 mg/kg, ip administered every 2 days for 40 days by immunofluoresence staining based assay
Summary of the method: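 Xenografts of U-87 MG or SKOV-3 (1 × 10^8 cells/mL, sc) in female BALB/c nu/nu mice, 4 per group. Treated ip at 25 mg/kg in 100 μL every 2 days versus saline, tumors collected at day 40. Paraffin sections (6 μm) were blocked at 37 °C for 30 min, then incubated with rabbit anti-GPX4 or anti-FTH1 and then Alexa Fluor 488 anti-rabbit, each for 45 min at 37 °C.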

Measured: Activity

COc1cc(C(=O)c2cn(-c3ncccn3)cc2-c2ccco2)cc(OC)c1OC
active: all assays above
